# Source: ChEMBL document CHEMBL3112459, “Synthesis and assay of retro-α4β1 integrin-targeting motifs” (Eur J Med Chem, 2014)
# Numbered stars: 1 amine (or outer) side, 2 acyl side, 3 side chain; on linkers, the order of the positions; unused ones are H or OH. Square brackets hold non-standard residues; d marks the D form. Peptide text beside a SMILES is read from it. * marks the point of attachment. X1 = O=C(Cc1ccc(N[*:1])cc1)[*:2]; NH(2-Me-phenyl) = Cc1ccccc1N*; CO = O=C([*:1])[*:2]
# What was measured:
# Integrin alpha-4/beta-1 [1] = biological target: T1, Integrin alpha-4/beta-1 (Homo sapiens, UniProt P05556+P13612); experiment: Inhibition of human alpha4beta1 integrin expressed in human Jurkat cells assessed as inhibition of cell adhesion to VCAM-1; assay type: cell-based
# T1 sequence (P05556 whole entry): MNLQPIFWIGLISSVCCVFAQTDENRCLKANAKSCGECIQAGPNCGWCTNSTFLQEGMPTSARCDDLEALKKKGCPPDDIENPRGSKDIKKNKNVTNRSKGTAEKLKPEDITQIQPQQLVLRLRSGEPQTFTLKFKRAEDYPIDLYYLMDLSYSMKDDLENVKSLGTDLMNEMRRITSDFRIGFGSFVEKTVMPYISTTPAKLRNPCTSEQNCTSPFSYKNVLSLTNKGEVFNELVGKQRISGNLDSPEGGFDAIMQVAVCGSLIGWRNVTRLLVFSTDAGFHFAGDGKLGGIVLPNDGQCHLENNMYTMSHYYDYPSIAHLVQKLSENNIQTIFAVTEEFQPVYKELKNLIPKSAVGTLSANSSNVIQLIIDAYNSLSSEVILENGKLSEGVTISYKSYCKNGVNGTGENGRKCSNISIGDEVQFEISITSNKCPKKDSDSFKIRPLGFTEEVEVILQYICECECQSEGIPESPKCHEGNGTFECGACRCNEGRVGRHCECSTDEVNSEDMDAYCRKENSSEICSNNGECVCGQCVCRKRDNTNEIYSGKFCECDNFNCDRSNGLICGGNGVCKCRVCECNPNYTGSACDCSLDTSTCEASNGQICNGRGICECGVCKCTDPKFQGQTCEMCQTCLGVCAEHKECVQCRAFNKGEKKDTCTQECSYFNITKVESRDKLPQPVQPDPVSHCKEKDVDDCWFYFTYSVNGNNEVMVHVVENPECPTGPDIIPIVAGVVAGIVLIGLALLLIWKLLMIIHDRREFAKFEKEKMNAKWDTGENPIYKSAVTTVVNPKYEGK
# T1 sequence (P13612 whole entry): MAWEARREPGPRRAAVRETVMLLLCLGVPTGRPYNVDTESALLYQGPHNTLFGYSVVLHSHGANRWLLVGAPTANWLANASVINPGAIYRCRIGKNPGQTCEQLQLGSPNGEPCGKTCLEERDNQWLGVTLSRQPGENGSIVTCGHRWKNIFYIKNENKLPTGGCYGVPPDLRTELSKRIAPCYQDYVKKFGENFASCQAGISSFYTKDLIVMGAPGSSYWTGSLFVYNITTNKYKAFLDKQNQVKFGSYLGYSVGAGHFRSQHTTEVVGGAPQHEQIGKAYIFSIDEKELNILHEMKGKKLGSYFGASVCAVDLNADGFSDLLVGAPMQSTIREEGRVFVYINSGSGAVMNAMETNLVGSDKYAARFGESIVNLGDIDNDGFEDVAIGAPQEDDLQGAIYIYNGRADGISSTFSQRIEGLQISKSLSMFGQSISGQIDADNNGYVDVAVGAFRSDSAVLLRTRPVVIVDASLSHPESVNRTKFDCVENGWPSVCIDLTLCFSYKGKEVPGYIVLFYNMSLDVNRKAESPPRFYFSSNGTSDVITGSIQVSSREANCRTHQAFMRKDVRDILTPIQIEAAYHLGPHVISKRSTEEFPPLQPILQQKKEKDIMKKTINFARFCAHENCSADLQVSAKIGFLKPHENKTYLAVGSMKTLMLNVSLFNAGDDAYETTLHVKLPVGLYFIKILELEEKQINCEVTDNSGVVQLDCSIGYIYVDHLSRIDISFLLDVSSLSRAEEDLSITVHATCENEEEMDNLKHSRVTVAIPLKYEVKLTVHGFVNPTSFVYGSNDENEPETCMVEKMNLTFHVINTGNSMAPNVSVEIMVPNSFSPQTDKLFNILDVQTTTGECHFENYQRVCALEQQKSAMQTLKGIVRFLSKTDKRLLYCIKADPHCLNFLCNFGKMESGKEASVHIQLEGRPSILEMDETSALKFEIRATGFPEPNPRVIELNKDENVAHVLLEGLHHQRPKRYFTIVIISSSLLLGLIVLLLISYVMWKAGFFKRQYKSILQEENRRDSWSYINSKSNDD
# How it was run: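 Jurkat cells (5 × 10⁵ per well) adhered to wells coated overnight at 4 °C with human recombinant VCAM-1. Wells were blocked with 1% BSA/HBSS for 30 min at 37 °C. Data are mean ± S.E.M.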
# Integrin alpha-4/beta-1 [2] = biological target: T1, Integrin alpha-4/beta-1; experiment: Displacement of [125I]-FN from human alpha4beta1 integrin expressed in human Jurkat cells by scintillation proximity assay; assay type: cell-based
# How it was run: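 Jurkat cells stably expressing human α4 integrin were the integrin source. The α4 integrin–anti-α4 antibody complex was captured on anti-rabbit IgG-coated scintillant microspheres. Soluble ¹²⁵I-human FN (~440 kDa) was the radioligand, incubated overnight, with counts read as cpm. IC50 values came from competition curves and were converted to Ki by Cheng–Prusoff. Data are mean ± S.E.M.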
# Serum = experiment: (§1) Drug degradation in 100% mouse serum after 120 mins; assay type: ADME, cell-free; conditions: 2 h
# How it was run: (§2)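 Peptides were dissolved in Tris buffer pH 7.4, and aliquots of a 10 mM stock were added to mouse serum (10 µL into 190 µL). Incubation was at 37 °C for 120 min. Withdrawn aliquots were quenched with glacial acetonitrile to precipitate proteins and analysed by RP-HPLC and ESI-MS. Runs were in triplicate and repeated three times.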
# [3] = as §1; assay type: ADME, cell-free; conditions: read-out: Drug degradation; how it was run: as §2
# SK-MEL-24 = experiment: Cytotoxicity against human SK-MEL-24 cells by trypan blue exclusion assay; assay type: cell-based
# Integrin alpha-V/beta-3 = Integrin alpha-V/beta-3 (Homo sapiens, UniProt P05106+P06756); experiment: Inhibition of human alphavbeta3 integrin expressed in human SK-MEL-24 cells assessed as inhibition of cell adhesion to vitronectin; assay type: cell-based
# Integrin alpha-V/beta-3, sequence (P05106 27-788 limits assumed): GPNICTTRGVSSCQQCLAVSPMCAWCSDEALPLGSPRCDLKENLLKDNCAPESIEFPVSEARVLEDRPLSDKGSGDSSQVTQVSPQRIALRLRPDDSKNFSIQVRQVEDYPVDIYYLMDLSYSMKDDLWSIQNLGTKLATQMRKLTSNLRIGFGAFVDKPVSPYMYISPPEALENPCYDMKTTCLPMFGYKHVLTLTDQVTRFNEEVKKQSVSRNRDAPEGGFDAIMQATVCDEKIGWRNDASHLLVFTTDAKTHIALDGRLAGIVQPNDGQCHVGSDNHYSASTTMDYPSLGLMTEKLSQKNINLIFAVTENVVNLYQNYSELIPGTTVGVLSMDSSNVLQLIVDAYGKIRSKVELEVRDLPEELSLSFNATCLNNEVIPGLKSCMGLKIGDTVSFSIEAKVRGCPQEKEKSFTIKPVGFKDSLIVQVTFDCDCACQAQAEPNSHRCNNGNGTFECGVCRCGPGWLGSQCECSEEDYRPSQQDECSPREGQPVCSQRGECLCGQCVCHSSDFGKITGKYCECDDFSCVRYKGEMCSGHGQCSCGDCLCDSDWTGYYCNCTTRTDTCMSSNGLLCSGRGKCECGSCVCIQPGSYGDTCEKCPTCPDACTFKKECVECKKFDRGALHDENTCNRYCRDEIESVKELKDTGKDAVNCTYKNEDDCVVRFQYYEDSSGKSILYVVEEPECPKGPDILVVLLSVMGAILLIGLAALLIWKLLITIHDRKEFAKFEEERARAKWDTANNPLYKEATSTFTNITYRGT
# Integrin alpha-V/beta-3, sequence (P06756 31-889 limits assumed): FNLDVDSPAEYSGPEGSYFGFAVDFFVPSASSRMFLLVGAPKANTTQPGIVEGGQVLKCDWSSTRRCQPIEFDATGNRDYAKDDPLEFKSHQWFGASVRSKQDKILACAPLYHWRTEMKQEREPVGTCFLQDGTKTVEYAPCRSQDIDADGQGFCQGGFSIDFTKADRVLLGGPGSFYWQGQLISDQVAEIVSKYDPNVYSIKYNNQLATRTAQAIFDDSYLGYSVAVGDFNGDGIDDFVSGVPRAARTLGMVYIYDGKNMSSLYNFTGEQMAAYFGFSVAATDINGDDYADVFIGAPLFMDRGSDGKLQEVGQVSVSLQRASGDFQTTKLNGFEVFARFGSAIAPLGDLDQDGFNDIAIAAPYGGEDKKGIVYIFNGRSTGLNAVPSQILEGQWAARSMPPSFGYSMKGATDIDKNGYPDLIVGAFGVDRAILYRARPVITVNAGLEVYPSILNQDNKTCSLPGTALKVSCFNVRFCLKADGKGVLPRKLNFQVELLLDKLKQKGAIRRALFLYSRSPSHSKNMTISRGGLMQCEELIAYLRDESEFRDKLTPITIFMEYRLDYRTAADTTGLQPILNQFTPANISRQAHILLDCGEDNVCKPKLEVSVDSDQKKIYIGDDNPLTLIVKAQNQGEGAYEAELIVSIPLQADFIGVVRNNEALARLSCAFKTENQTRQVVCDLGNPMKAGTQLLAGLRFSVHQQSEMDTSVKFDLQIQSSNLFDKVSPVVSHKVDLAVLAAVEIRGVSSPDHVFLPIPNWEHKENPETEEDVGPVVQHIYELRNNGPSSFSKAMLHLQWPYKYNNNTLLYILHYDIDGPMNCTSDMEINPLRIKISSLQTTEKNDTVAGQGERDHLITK
# Integrin alpha-V/beta-3, sequence (P06756 891-1048 limits assumed): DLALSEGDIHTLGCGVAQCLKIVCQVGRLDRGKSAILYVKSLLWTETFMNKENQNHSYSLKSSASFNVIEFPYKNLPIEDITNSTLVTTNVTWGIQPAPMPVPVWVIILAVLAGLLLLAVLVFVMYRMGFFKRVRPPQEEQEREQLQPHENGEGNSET
# Jurkat = experiment: Cytotoxicity against human Jurkat cells by trypan blue exclusion assay; assay type: cell-based
IC50 (Integrin alpha-4/beta-1 [1]) [µM],IC50 (Integrin alpha-4/beta-1 [2]) [µM],Ki (Integrin alpha-4/beta-1 [2]) [µM],inhibition (Integrin alpha-4/beta-1 [1]),Stability (Serum),inhibition (Integrin alpha-4/beta-1 [2]),metabolised at 2 h [3] [%],IC50 (Integrin alpha-V/beta-3) [µM],SMILES,Activity (SK-MEL-24),Activity (Jurkat)
> 100,> 100,> 100,–,–,–,–,–,Cc1ccccc1NC(=O)Nc1ccc(CNC(=O)[C@H]2CCN(C(=O)C[C@H](NC(=O)c3c(Cl)cccc3Cl)C(=O)O)C2)cc1,–,–
–,–,–,Dose-dependent effect,Unstable,Dose-dependent effect,–,–,Cc1ccccc1NC(=O)Nc1ccc(CC(=O)N[C@@H](CC(C)C)C(=O)N[C@@H](CC(=O)O)C(=O)N[C@H](C(=O)N2CCC[C@H]2C(=O)O)C(C)C)cc1 ({NH(2-Me-phenyl)-CO}-[X1]LDVP-OH),–,–
> 100,> 100,> 100,–,–,–,–,–,Cc1ccccc1NC(=O)Nc1ccc(CC(=O)N2CC[C@H](C(=O)N[C@@H](CC(=O)O)C(=O)OCc3ccccc3)C2)cc1,–,–
0.08,0.1,0.06,Dose-dependent effect,–,Dose-dependent effect,10,> 100,Cc1ccccc1NC(=O)Nc1ccc(CNC(=O)[C@H]2CCN(C(=O)[C@H](CC(=O)O)NC(=O)Cc3ccccc3)C2)cc1,Non-toxic,Non-toxic
> 100,3.9,2.4,–,–,Dose-dependent effect,–,–,Cc1ccccc1NC(=O)Nc1ccc(CNC(=O)[C@H]2CCN(C(=O)[C@H](CC(=O)O)NC(=O)c3c(Cl)cccc3Cl)C2)cc1,–,–
0.093,0.29,0.18,Dose-dependent effect,–,Dose-dependent effect,< 5,> 100,Cc1ccccc1NC(=O)Nc1ccc(CNC(=O)[C@H]2CCN(C(=O)C[C@H](NC(=O)Cc3ccccc3)C(=O)O)C2)cc1,Non-toxic,Non-toxic
